According to ChEMBL document CHEMBL1955761, “Privileged scaffolds or promiscuous binders: a comparative study on rhodanines and related heterocycles in medicinal chemistry” (J Med Chem, 2012):
Calls of active or inactive are those of the source.

How the values were obtained:
Escherichia coli [1] = test: Inhibition of Escherichia coli MurA using PEP as substrate assessed as inorganic phosphate release at 25 uM preincubated for 10 mins measured after 60 mins […]
Escherichia coli [2] = test: Inhibition of Escherichia coli MetAP at 10 uM after 15 mins by fluorescence analysis
Dengue virus = test: Inhibition of Dengue virus NS2B-NS3 protease using Abz-NleKRRS-3-(NO2)Y as substrate at 50 uM preincubated for 15 mins measured every sec for 15 mins by fluorimetric analysis
Prothrombin (Bos taurus) = Prothrombin (Bos taurus) (UniProt P00735); test: Inhibition of bovine plasma thrombin using Boc-Val-Pro-Arg-AMC as substrate at 25 uM preincubated for 15 mins measured after 10 mins by fluorimetric assay
In short: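 Purchased bovine plasma thrombin at 10 nM final, preincubated 15 min with 25 μM inhibitor; reaction started with 50 μM substrate. Buffer 50 mM Tris-HCl pH 7.5, 150 mM NaCl, 0.05% Tween 20. Triplicate, averaged.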

CC(=O)N1C(=S)NC(=O)[C@@H]1CC(C)C
inhibition (Escherichia coli [1]): inactive
inhibition (Escherichia coli [2]): 13%
inhibition (Dengue virus): inactive
inhibition (Prothrombin (Bos taurus)): inactive

O=C1NC(=O)/C(=C/c2sccc2Br)N1
inhibition (Escherichia coli [1]): inactive
inhibition (Escherichia coli [2]): inactive
inhibition (Dengue virus): 13%
inhibition (Prothrombin (Bos taurus)): 16%

O=C1NC(=S)N/C1=C\c1ccc2ccccc2c1
inhibition (Escherichia coli [1]): 32%
inhibition (Escherichia coli [2]): 15%
inhibition (Dengue virus): 46%
inhibition (Prothrombin (Bos taurus)): 27%

COc1ccc(/C=C/C=C2\NC(=S)NC2=O)cc1
inhibition (Escherichia coli [1]): 48%
inhibition (Escherichia coli [2]): 27%
inhibition (Dengue virus): 13%
inhibition (Prothrombin (Bos taurus)): 18%

COc1cc(/C=C2\SC(=S)NC2=O)ccc1O
inhibition (Escherichia coli [1]): 66%
inhibition (Escherichia coli [2]): 12%
inhibition (Dengue virus): 42%
inhibition (Prothrombin (Bos taurus)): 32%

O=C1NC(=O)/C(=C/c2c[nH]c3ccccc23)S1
inhibition (Escherichia coli [1]): inactive
inhibition (Escherichia coli [2]): 10%
inhibition (Dengue virus): 26%
inhibition (Prothrombin (Bos taurus)): 23%

O=C1CNC(=S)N1
inhibition (Escherichia coli [1]): inactive
inhibition (Escherichia coli [2]): inactive
inhibition (Dengue virus): inactive
inhibition (Prothrombin (Bos taurus)): inactive

O=C1NC(=O)/C(=C/c2ccc([N+](=O)[O-])cc2)N1
inhibition (Escherichia coli [1]): inactive
inhibition (Escherichia coli [2]): inactive
inhibition (Dengue virus): 26%
inhibition (Prothrombin (Bos taurus)): inactive

O=C1NC(=S)S/C1=C\c1ccc(O)c(O)c1
inhibition (Escherichia coli [1]): 89%
inhibition (Escherichia coli [2]): 65%
inhibition (Dengue virus): 50%
inhibition (Prothrombin (Bos taurus)): 35%

COc1ccc(/C=C2\NC(=S)NC2=O)cc1OC
inhibition (Escherichia coli [1]): 18%
inhibition (Escherichia coli [2]): 11%
inhibition (Dengue virus): 44%
inhibition (Prothrombin (Bos taurus)): 20%

O=C1NC(=O)/C(=C/c2ccc(Br)s2)N1
inhibition (Escherichia coli [1]): inactive
inhibition (Escherichia coli [2]): inactive
inhibition (Dengue virus): 22%
inhibition (Prothrombin (Bos taurus)): 22%

O=C1NC(=S)N/C1=C\c1cc(Br)cs1
inhibition (Escherichia coli [1]): 57%
inhibition (Escherichia coli [2]): 11%
inhibition (Dengue virus): 42%
inhibition (Prothrombin (Bos taurus)): 15%

O=C1CSC(=O)N1
inhibition (Escherichia coli [1]): inactive
inhibition (Escherichia coli [2]): inactive
inhibition (Dengue virus): 13%
inhibition (Prothrombin (Bos taurus)): inactive

O=C1NC(=O)/C(=C/c2cccc(O)c2)S1
inhibition (Escherichia coli [1]): inactive
inhibition (Escherichia coli [2]): 11%
inhibition (Dengue virus): 18%
inhibition (Prothrombin (Bos taurus)): inactive

O=C1NC(=S)S/C1=C\c1c[nH]c2ccccc12
inhibition (Escherichia coli [1]): inactive
inhibition (Escherichia coli [2]): inactive
inhibition (Dengue virus): 44%
inhibition (Prothrombin (Bos taurus)): 26%

O=C1NC(=O)/C(=C/c2ccc3ccccc3c2)N1
inhibition (Escherichia coli [1]): inactive
inhibition (Escherichia coli [2]): 46%
inhibition (Dengue virus): 36%
inhibition (Prothrombin (Bos taurus)): inactive

O=C1NC(=O)/C(=C/c2ccc(O)cc2)N1
inhibition (Escherichia coli [1]): inactive
inhibition (Escherichia coli [2]): inactive
inhibition (Dengue virus): 26%
inhibition (Prothrombin (Bos taurus)): 14%

O=C1NC(=S)N/C1=C\C1CCCCC1
inhibition (Escherichia coli [1]): 16%
inhibition (Escherichia coli [2]): 20%
inhibition (Dengue virus): 30%
inhibition (Prothrombin (Bos taurus)): 18%

C/C(=C1/SC(=S)NC1=O)c1ccccc1
inhibition (Escherichia coli [1]): 33%
inhibition (Escherichia coli [2]): inactive
inhibition (Dengue virus): 23%
inhibition (Prothrombin (Bos taurus)): 19%

CN(C)c1ccc(/C=C2\SC(=S)NC2=O)cc1
inhibition (Escherichia coli [1]): 15%
inhibition (Escherichia coli [2]): inactive
inhibition (Dengue virus): 36%
inhibition (Prothrombin (Bos taurus)): 21%

O=C1NC(=S)N/C1=C\c1ccc([N+](=O)[O-])cc1
inhibition (Escherichia coli [1]): 15%
inhibition (Escherichia coli [2]): 13%
inhibition (Dengue virus): 35%
inhibition (Prothrombin (Bos taurus)): 19%

COc1cccc(/C=C2\SC(=S)NC2=O)c1
inhibition (Escherichia coli [1]): 10%
inhibition (Escherichia coli [2]): inactive
inhibition (Dengue virus): 33%
inhibition (Prothrombin (Bos taurus)): 11%

O=C1NC(=O)[C@H](Cc2ccccc2)N1
inhibition (Escherichia coli [1]): inactive
inhibition (Escherichia coli [2]): 22%
inhibition (Dengue virus): inactive
inhibition (Prothrombin (Bos taurus)): inactive

O=C1NC(=O)/C(=C/c2ccccc2)N1
inhibition (Escherichia coli [1]): 100%
inhibition (Escherichia coli [2]): 17%
inhibition (Dengue virus): 38%
inhibition (Prothrombin (Bos taurus)): inactive

O=C1NC(=O)/C(=C/C=C/c2ccco2)S1
inhibition (Escherichia coli [1]): 24%
inhibition (Escherichia coli [2]): 12%
inhibition (Dengue virus): inactive
inhibition (Prothrombin (Bos taurus)): 24%

COc1ccc(/C=C2\NC(=O)NC2=O)cc1
inhibition (Escherichia coli [1]): inactive
inhibition (Escherichia coli [2]): 10%
inhibition (Dengue virus): 24%
inhibition (Prothrombin (Bos taurus)): 10%

CCCC/C=C/C1SC(=S)NC1=O (centres undefined)
inhibition (Escherichia coli [1]): 10%
inhibition (Escherichia coli [2]): 17%
inhibition (Dengue virus): 18%
inhibition (Prothrombin (Bos taurus)): inactive

O=C1NC(=O)/C(=C/c2sccc2Br)S1
inhibition (Escherichia coli [1]): 44%
inhibition (Escherichia coli [2]): inactive
inhibition (Dengue virus): inactive
inhibition (Prothrombin (Bos taurus)): 18%

O=C1NC(=S)N/C1=C\c1cnc[nH]1
inhibition (Escherichia coli [1]): 57%
inhibition (Escherichia coli [2]): 83%
inhibition (Dengue virus): 29%
inhibition (Prothrombin (Bos taurus)): 30%

O=C1NC(=S)N/C1=C\c1ccc(Cl)s1
inhibition (Escherichia coli [1]): 22%
inhibition (Escherichia coli [2]): inactive
inhibition (Dengue virus): 42%
inhibition (Prothrombin (Bos taurus)): 29%

CCCCC/C=C1\SC(=S)NC1=O
inhibition (Escherichia coli [1]): 14%
inhibition (Escherichia coli [2]): 21%
inhibition (Dengue virus): 35%
inhibition (Prothrombin (Bos taurus)): 18%

COc1ccc(/C=C2\SC(=S)NC2=O)cc1
inhibition (Escherichia coli [1]): inactive
inhibition (Escherichia coli [2]): inactive
inhibition (Dengue virus): 42%
inhibition (Prothrombin (Bos taurus)): 16%

O=C1NC(=O)C(Cc2ccc(O)c(O)c2)N1 (centres undefined)
inhibition (Escherichia coli [1]): 79%
inhibition (Escherichia coli [2]): 84%
inhibition (Dengue virus): inactive
inhibition (Prothrombin (Bos taurus)): inactive

O=C1NC(=S)N/C1=C\c1ccco1
inhibition (Escherichia coli [1]): 22%
inhibition (Escherichia coli [2]): inactive
inhibition (Dengue virus): 46%
inhibition (Prothrombin (Bos taurus)): 14%

O=C1NC(=S)S/C1=C\C1CCCCC1
inhibition (Escherichia coli [1]): 13%
inhibition (Escherichia coli [2]): 40%
inhibition (Dengue virus): 22%
inhibition (Prothrombin (Bos taurus)): 29%

O=C1NC(=S)S/C1=C\c1ccc(Cl)cc1Cl
inhibition (Escherichia coli [1]): 15%
inhibition (Escherichia coli [2]): inactive
inhibition (Dengue virus): 46%
inhibition (Prothrombin (Bos taurus)): 23%

O=C1NC(=O)C(Cc2ccccc2)S1 (centres undefined)
inhibition (Escherichia coli [1]): inactive
inhibition (Escherichia coli [2]): inactive
inhibition (Dengue virus): inactive
inhibition (Prothrombin (Bos taurus)): inactive

O=C1NC(=O)/C(=C/c2ccc(O)c(O)c2)N1
inhibition (Escherichia coli [1]): 70%
inhibition (Escherichia coli [2]): 100%
inhibition (Dengue virus): 37%
inhibition (Prothrombin (Bos taurus)): 32%

O=C1NC(=O)[C@@H](Cc2ccccc2)N1
inhibition (Escherichia coli [1]): inactive
inhibition (Escherichia coli [2]): inactive
inhibition (Dengue virus): inactive
inhibition (Prothrombin (Bos taurus)): inactive

Cn1cc(/C=C2\NC(=O)NC2=O)c2ccccc21
inhibition (Escherichia coli [1]): inactive
inhibition (Escherichia coli [2]): inactive
inhibition (Dengue virus): 34%
inhibition (Prothrombin (Bos taurus)): 20%

Nc1ccc(/C=C2\SC(=S)NC2=O)cc1
inhibition (Escherichia coli [1]): inactive
inhibition (Escherichia coli [2]): inactive
inhibition (Dengue virus): inactive
inhibition (Prothrombin (Bos taurus)): 11%
